Assay results as given in BindingDB's records for doi:10.1021/jm001008m (University of The Saarland, 2000).

How the values were obtained:
[1] = target: T1, Steroid 17-alpha-hydroxylase/17,20 lyase (Rattus norvegicus, UniProt P11715); assay: Evaluated for the inhibitory activity towards Cytochrome P450 17 rat enzyme using testicular microsome at 25 uM of substrate (progesterone)
T1 sequence (P11715 whole entry): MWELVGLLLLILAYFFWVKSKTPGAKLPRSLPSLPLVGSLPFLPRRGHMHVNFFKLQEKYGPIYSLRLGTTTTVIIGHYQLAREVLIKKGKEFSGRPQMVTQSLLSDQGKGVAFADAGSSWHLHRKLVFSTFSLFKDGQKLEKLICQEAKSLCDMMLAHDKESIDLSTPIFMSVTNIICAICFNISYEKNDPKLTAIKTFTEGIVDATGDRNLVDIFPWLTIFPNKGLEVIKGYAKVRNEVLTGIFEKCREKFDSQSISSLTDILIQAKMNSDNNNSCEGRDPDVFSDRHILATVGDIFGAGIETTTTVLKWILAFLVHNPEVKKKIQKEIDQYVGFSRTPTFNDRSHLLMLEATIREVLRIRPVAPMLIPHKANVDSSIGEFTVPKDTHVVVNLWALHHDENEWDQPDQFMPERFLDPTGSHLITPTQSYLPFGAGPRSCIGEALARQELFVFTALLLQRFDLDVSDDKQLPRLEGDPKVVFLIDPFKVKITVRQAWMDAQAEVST
In short: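 Testicular microsomes (human for human enzyme, rat for rat enzyme) incubated with progesterone substrate at 25 µM; product measured by RP-HPLC with UV detection. IC50 = concentration giving 50% inhibition, mean of at least two experiments.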

[2] = target: T2, 3-oxo-5-alpha-steroid 4-dehydrogenase 2 (Homo sapiens, UniProt P31213); assay: Evaluated for the inhibitory activity against human steroid 5-alpha-reductase type 2 from human BPH tissue at 210 nM of testosterone
T2 sequence (P31213 whole entry): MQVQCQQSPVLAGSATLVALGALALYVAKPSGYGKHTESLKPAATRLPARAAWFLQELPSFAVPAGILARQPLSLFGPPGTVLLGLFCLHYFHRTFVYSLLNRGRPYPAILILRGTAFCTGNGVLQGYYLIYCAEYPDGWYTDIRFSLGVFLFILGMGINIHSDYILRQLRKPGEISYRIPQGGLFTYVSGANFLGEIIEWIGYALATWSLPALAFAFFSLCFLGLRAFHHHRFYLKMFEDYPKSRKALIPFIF
In short: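 Enzyme from prostate homogenate of BPH patients, assayed at pH 5.5 with radiolabeled testosterone at 210 nM; product separated by HPLC. IC50 taken as inhibitor concentration giving 50% inhibition; mean of at least two experiments.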

[3] = target: T3, Steroid 17-alpha-hydroxylase/17,20 lyase (Homo sapiens, UniProt P05093); assay: Evaluated for the inhibitory activity towards Cytochrome P450 17 human enzyme using testicular microsome at 25 uM of substrate (progesterone)
T3 sequence (P05093 whole entry): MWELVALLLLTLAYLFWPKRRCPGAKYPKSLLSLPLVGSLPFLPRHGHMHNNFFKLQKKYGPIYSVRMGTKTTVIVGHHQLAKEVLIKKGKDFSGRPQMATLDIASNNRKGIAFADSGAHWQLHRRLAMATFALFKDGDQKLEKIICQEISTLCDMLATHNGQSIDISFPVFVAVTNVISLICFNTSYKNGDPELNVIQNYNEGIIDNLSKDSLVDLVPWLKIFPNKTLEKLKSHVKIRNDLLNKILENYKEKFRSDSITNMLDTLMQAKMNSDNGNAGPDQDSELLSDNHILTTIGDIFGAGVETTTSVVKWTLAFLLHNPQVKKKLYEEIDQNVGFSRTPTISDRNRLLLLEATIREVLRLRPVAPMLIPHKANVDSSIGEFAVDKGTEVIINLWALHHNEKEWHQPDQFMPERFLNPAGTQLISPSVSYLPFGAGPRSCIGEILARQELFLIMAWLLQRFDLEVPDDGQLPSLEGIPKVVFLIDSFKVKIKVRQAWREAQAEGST

CC(N=O)[C@H]1CCC2C3CCC4=CC(=O)CCC4(C)C3CCC21C (stereo partly drawn) [17-(1-Hydroxyimino-ethyl)-10,13-dimethyl-1,2,6,7,8,9,10,11,12,13,14,15,16,17-tetradecahydro-cyclopenta[a]phenanthren-3-one]
IC50 [1]: > 125 µM
IC50 [2]: 0.58 µM
IC50 [3]: > 2.5 µM
